Drawing on ChEMBL document CHEMBL1143581, “Cationic chalcone antibiotics. Design, synthesis, and mechanism of action” (2005), this text covers MIC for nine molecules.

Assay [1] has as its system Enterococcus faecium. The assay can be described thus: Minimum inhibitory concentration against Enterococcus faecium […]; NA=not active. The class given is functional, organism-based. Summed up:
(§1)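 Broth microdilution per NCCLS in Mueller-Hinton medium, run in triplicate, with an added uninoculated compound dilution series in case of precipitation. MIC read as the lowest concentration preventing visible growth; reported values are the mean of three experiments.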

For assay [2], the system named is Enterococcus faecium. The assay can be described thus: Minimum inhibitory concentration against Enterococcus faecium 17501 (vancomycin-resistant clinical isolate); NA=not active. The class given is functional, organism-based.
The subject of assay [3] is Staphylococcus aureus. The experiment in a line: Minimum inhibitory concentration against Staphylococcus aureus ATCC 33591 (resistant to methicillin); NA=not active. In kind it is functional, organism-based.
The test system of assay [4] is Enterococcus faecium. The experiment in a line: Minimum inhibitory concentration against Enterococcus faecium […]. In kind it is functional.
In assay [5] the test system is Escherichia coli. The assay can be described thus: (§2) Minimum inhibitory concentration against Escherichia coli ATCC 25922; NA=not active. In kind it is functional, organism-based.
Assay [6] relates to Staphylococcus aureus. The assay can be described thus: Minimum inhibitory concentration against Staphylococcus aureus ATCC 33591 (resistant to methicillin). The class given is functional.
Assay [7] has as its system Enterococcus faecium. The experiment in a line: Minimum inhibitory concentration against Enterococcus faecium 17501 (vancomycin-resistant clinical isolate). The class given is functional.
Assay [8] concerns Escherichia coli. The assay is described as §2. The class given is functional, organism-based. Summed up:
as §1
The source holds these as a separate data set.

Values after ≈ are worked out from the molar mass of the structure shown. Active and inactive are the calls of the source.

Regarding `COc1ccc(C(=O)/C=C/c2cc(-c3ccc(C(F)(F)F)cc3)ccc2N2CCN(C)CC2)c(F)c1`, the MIC result with Enterococcus faecium [1], with Enterococcus faecium [2] and with Staphylococcus aureus [3] was “inactive” each time.

Take `CN(C)CCNc1cccc(C(=O)/C=C/c2ccc(N3CCN(C)CC3)c(-c3ccccc3)c2)c1`: the MIC with Enterococcus faecium [4] was determined as 150 µM (≈ 70.3 µg/mL); in the assay with Staphylococcus aureus [6], 75 µM (≈ 35.1 µg/mL); against Enterococcus faecium [7], 75 µM (≈ 35.1 µg/mL). The MIC entry with Escherichia coli [5] was “inactive”.

For the molecule `COc1ccc(C(=O)/C=C/c2cc(-c3cccc(CO)c3)ccc2N2CCN(C)CC2)c(F)c1`, the MIC result in the assay with Enterococcus faecium [1], with Enterococcus faecium [2] and with Staphylococcus aureus [3] was “inactive” throughout.

On to `Cc1cc(C)cc(-c2ccc(OCCN(C)C)c(/C=C/C(=O)c3ccc(N)cc3)c2)c1`, for which the results for the MIC in the assay with Enterococcus faecium [4], with Staphylococcus aureus [6] and against Enterococcus faecium [7] were 20 µM (≈ 8.29 µg/mL), 10 µM (≈ 4.15 µg/mL) and 10 µM (≈ 4.15 µg/mL), respectively. The MIC result with Escherichia coli [5] is “inactive”.

In the case of `COc1ccc(C(=O)/C=C/c2cc(-c3ccccc3OC)ccc2N2CCN(C(C)=O)CC2)c(F)c1`, the MIC result in the assay on Enterococcus faecium [1], with Enterococcus faecium [2] and in the assay on Staphylococcus aureus [3] was “inactive” throughout.

Turning to `CN(C)CCNc1ccc(C(=O)/C=C/c2ccccc2)cc1`, the MIC entry with Enterococcus faecium [1] and in the assay on Enterococcus faecium [2] was “inactive” throughout. Besides, the minimal inhibitory concentration (MIC) against Staphylococcus aureus [6] is 300 µM (≈ 88.3 µg/mL).

Consider `Cc1cc(C)cc(-c2ccc(OCCN(C)C)c(/C=C/C(=O)c3cccc(N)c3)c2)c1`, for which the MIC against Enterococcus faecium [4], in the assay with Staphylococcus aureus [6] and with Enterococcus faecium [7] was 10 µM (≈ 4.15 µg/mL) each time. Further, in the assay on Escherichia coli [5], the MIC entry is “inactive”.

As for `Cc1cc(C)cc(-c2ccc(OCCN(C)C)c(/C=C/C(=O)c3ccccc3N)c2)c1`, the MIC against Enterococcus faecium [4] worked out at 10 µM (≈ 4.15 µg/mL); in the assay with Staphylococcus aureus [6] it was 5 µM (≈ 2.07 µg/mL); in the assay with Enterococcus faecium [7], 5 µM (≈ 2.07 µg/mL). In the assay on Escherichia coli [8], the MIC result is “inactive”.

As for `CN(C)CCNc1cccc(C(=O)/C=C/c2cc(N3CCN(C)CC3)ccc2-c2ccccc2)c1`, the MIC with Enterococcus faecium [4], against Staphylococcus aureus [6] and in the assay with Enterococcus faecium [7] was 75 µM (≈ 35.1 µg/mL) throughout. Moreover, the MIC entry in the assay on Escherichia coli [5] was “inactive”.

In general, MIC refers to the smallest concentration in the dilution series that meets the test's criterion for growth inhibition.
